Reference: PubChem BioAssay AID463177 (The Scripps Research Institute Molecular Screening Center, 2010)
Calls of active or inactive are those of the source.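 Rule for the calls: active = apoptotic subG1 cells at or above 20% at some dose above 100 nM; inactive = subG1 cells below 20% at every dose.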

Assay: HeLa subG1 and cell-cycle phase fractions – FACS, counter-screen for Wee1 degradation inhibitor project, late-stage follow-up (AID 463177)
Conditions: PI FACS subG1 fraction, 20 h; G1 fraction: HeLa apoptosis, G1 phase cells, at 5 µM; G2 fraction: HeLa apoptosis, G2 phase cells, at 5 µM; S fraction: HeLa apoptosis, S phase cells, at 5 µM; subG1 cells, higher = apoptosis: at 5 µM (top of the series)
Summary of the method: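 test system = parental HeLa cells | compound dosing = seven doses, top 5 µM nominal | timing = 20 h compound treatment | technique = flow cytometry of propidium iodide DNA stain with RNase A, ethanol-fixed cells | measure = Cell-cycle phase fractions (%), subG1 marking apoptosis | controls = DMSO vehicle reference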

Row | Compound | G1 fraction | G2 fraction | S fraction | subG1 cells, higher = apoptosis
1 | c1ccc2[nH]c(CNc3nc(N4CCOCC4)nc4c3ncn4-c3ccsc3)nc2c1 | 24.9% | 4.14% | 22.5% | 47.6% (active)
2 | O=[N+]([O-])c1cccc2[nH]c(CNc3nc(N4CCOCC4)nc4c3ncn4-c3ccsc3)nc12 | 41.5% | 9.18% | 22.8% | 26.3% (active)
